Data taken from ChEMBL document CHEMBL1944576, “Synthesis and antiplasmodial evaluation of novel chromeno[2,3-b]chromene derivatives” (Bioorg Med Chem, 2012).

Legend:
[1] = system: Plasmodium falciparum; experiment: Antiplasmodial activity against chloroquine-sensitive ring-stage Plasmodium falciparum 3D7 assessed as [3H]hypoxanthine incorporation after 48 hrs by liquid scintillation counter; format: functional, organism-based
Summary of the method: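 Ring-stage 3D7-infected erythrocytes at 0.5% parasitemia, 2.5% hematocrit, in triplicate wells with serial compound dilutions. After 48 h under standard culture conditions, 0.5 µCi [3H]-hypoxanthine was added per well and culture continued a further 24 h. Harvested cells counted by scintillation. Inhibition was taken against matched 0.5% DMSO controls. IC50 was obtained by linear interpolation, as the mean of two independent triplicate experiments.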

[2] = Cytotoxicity against human NFF assessed as growth inhibition at 100 uM after 3 days by sulforhodamine B assay; format: cell-based; conditions: NFF cells, read-out: GI
[3] = Cytotoxicity against human NFF assessed as growth inhibition at 50 uM after 3 days by sulforhodamine B assay; format: cell-based; conditions: NFF cells, read-out: GI
[4] = system: NFF; experiment: Cytotoxicity against human NFF assessed as growth inhibition after 3 days by sulforhodamine B assay; format: cell-based; conditions: 72 h
Summary of the method: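 NFF cells were kept in log phase in RPMI 1640 with 10% FCS and 1% streptomycin at 37 °C, 5% CO2. They were seeded at 3000/well and grown 24 h before treatment. Compounds went in as DMSO solutions diluted in medium, with DMSO ≤1% and DMSO-matched controls. After 3 days cells were PBS-washed and fixed in methylated spirits. Total protein was measured by sulforhodamine B, in triplicate across three independent experiments.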

SMILES | IC50 [1] | inhibition at 72 h, 100 µM [2] | inhibition at 72 h, 50 µM [3] | IC50 [4]
COc1ccc2c(c1)C[C@@H]1[C@H](/C=C/c3ccc(C)cc3)c3cc(OC)ccc3O[C@]1(c1ccc(C)cc1)O2 | 8.9 µM | 40% |  | 
COc1ccc2c(c1)C[C@@H]1[C@H](/C=C/c3ccc(Cl)cc3)c3cc(OC)ccc3O[C@]1(c1ccc(Cl)cc1)O2 | 35.6 µM | 40.4% |  | 
COc1ccc2c(c1)C[C@@H]1[C@H](/C=C/c3ccc(Br)cc3)c3cc(OC)ccc3O[C@]1(c1ccc(Br)cc1)O2 | 17.2 µM | 51% |  | 
COc1ccc2c(c1)C[C@@H]1[C@H](/C=C/c3ccccc3)c3cc(OC)ccc3O[C@]1(c1ccccc1)O2 | 10.2 µM | 51.4% |  | 
COc1cccc2c1C[C@@H]1[C@H](/C=C/c3ccc(Cl)cc3)c3c(OC)cccc3O[C@]1(c1ccc(Cl)cc1)O2 | 8.3 µM | 83.6% |  | 
COc1cccc2c1C[C@@H]1[C@H](/C=C/c3ccc(Br)cc3)c3c(OC)cccc3O[C@]1(c1ccc(Br)cc1)O2 | 39.8 µM | 38% |  | 
COc1cc(OC)c2c(c1OC)O[C@@H](c1ccccc1)[C@H]1[C@@H]2Oc2c(OC)c(OC)cc(OC)c2[C@@H]1/C=C/c1ccccc1 (relative stereo) | 3.9 µM |  | 46.9% | 
COc1ccc(/C=C/[C@@H]2c3c(OC)cccc3O[C@]3(c4ccc(OC)cc4)Oc4cccc(OC)c4C[C@H]23)cc1 | 8.2 µM | 54.6% |  | 
CCN(CC)CCCC(C)Nc1ccnc2cc(Cl)ccc12 (stereo unspecified) [CHLOROQUINE] |  |  |  | 34 µM
COc1cccc2c1C[C@@H]1[C@H](/C=C/c3ccc(C)cc3)c3c(OC)cccc3O[C@]1(c1ccc(C)cc1)O2 | 6.8 µM | 60.1% |  | 
COc1cccc2c1C[C@@H]1[C@H](/C=C/c3ccccc3)c3c(OC)cccc3O[C@]1(c1ccccc1)O2 | 17.3 µM | 48.6% |  | 
